Columns and labels:
[1] = target: Mitogen-activated protein kinase 8 (Homo sapiens, UniProt P45983); assay: Inhibition of JNK1
[2] = target: c-Jun N-terminal kinase, JNK (Homo sapiens, UniProt P45983+P53779+P45984); assay: Inhibition of TNF-alpha-stimulated cJun phosphorylation in HepG2 cells; assay type: functional, cell-based
Summary of the method: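 Cell-based ELISA in HepG2 cells detecting phospho-c-Jun after TNFa stimulation. Inhibition of c-Jun phosphorylation read out and expressed as IC50.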

[3] = target: Mitogen-activated protein kinase 1 (Homo sapiens, UniProt P28482); assay: Inhibition of ERK2
Sequence of Mitogen-activated protein kinase 1 (P28482 whole entry): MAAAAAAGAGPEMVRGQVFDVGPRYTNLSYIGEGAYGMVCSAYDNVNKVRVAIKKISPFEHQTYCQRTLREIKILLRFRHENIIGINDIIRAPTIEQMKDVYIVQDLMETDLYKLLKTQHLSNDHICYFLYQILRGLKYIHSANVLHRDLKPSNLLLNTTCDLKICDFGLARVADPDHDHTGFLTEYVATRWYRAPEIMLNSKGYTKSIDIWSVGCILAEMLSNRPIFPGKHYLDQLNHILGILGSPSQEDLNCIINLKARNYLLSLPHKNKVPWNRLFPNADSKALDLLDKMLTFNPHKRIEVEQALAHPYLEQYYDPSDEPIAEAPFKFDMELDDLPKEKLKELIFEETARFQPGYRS

[4] = target: Mitogen-activated protein kinase 9 (Homo sapiens, UniProt P45984); assay: Inhibition of JNK2
Sequence of Mitogen-activated protein kinase 9 (P45984 whole entry): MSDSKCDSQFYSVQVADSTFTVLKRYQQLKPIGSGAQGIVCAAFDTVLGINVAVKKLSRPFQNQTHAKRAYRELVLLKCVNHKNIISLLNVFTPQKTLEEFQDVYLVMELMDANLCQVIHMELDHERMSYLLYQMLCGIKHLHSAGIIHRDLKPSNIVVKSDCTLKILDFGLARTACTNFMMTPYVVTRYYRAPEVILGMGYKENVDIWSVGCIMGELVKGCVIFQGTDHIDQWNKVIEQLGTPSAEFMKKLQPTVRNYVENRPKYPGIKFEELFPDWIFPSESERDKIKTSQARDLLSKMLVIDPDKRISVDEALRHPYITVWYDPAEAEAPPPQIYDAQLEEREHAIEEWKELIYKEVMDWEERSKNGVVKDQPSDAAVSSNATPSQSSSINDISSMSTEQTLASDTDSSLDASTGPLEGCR

[5] = Stability in human liver microsome after 30 mins; assay type: ADME; conditions: liver microsomes, read-out: Stability
Summary of the method: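 Parent compound incubated with human liver microsomes for 30 min. Percentage of parent recovered afterwards was measured.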

MAP kinase p38 = MAP kinase p38 (Homo sapiens, UniProt O15264+Q15759+Q16539+P53778); assay: Inhibition of p38; assay type: protein assay

Sequence of Mitogen-activated protein kinase 8 (P45983 whole entry): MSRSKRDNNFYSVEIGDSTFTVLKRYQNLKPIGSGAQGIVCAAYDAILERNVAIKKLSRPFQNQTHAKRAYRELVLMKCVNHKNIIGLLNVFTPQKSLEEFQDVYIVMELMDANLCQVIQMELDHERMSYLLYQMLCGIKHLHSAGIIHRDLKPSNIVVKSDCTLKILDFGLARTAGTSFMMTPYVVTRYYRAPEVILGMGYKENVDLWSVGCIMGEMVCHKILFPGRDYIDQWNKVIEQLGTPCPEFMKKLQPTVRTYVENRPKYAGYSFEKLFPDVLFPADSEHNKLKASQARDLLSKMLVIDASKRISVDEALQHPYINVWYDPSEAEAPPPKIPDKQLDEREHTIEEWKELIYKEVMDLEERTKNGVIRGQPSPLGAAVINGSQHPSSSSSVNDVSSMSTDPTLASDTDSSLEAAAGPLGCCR

SMILES	IC50 [1] [µM]	IC50 [2] [µM]	other results
Cc1nn(C)c2nc3ccc(Cl)cc3c(O)c12	> 10	–	–
Cn1nc(CCC(=O)O)c2c(=O)c3cc(Cl)ccc3n(O)c21	> 10	–	–
Cn1nc(CCCC(=O)O)c2c(=O)c3cc(Cl)ccc3n(O)c21	2.74	> 30	–
CNC(=O)Cn1nc(C)c2c(=O)c3cc(Cl)ccc3n(O)c21	8.77	> 30	–
Cc1nn(CCO)c2c1c(=O)c1cc(Cl)ccc1n2O	7.67	> 30	–
Cn1nc(C(F)(F)F)c2c(=O)c3cc(Cl)c(Cl)cc3n(O)c21	5.14	> 30	–
Cn1nc(CCN)c2c(=O)c3cc(Cl)ccc3n(O)c21	2.83	> 30	–
Cc1nn(C)c2c1c(=O)c1ccccc1n2O	> 10	–	–
Cn1nc(C(C)(C)C)c2c(=O)c3cc(Cl)ccc3n(O)c21	> 10	–	–
COc1cc(Cl)cc2c(=O)c3c(C(F)(F)F)nn(C)c3n(O)c12	> 10	–	–
CCc1nn(C)c2c1c(=O)c1cc(Cl)ccc1n2O	0.96	32	–
Cc1nn(C)c2c1c(=O)c1cc(Cl)ccc1n2O	–	> 30	IC50 [3]: > 50 µM; IC50 [4]: 3.1 µM; remaining at 0.5 h [5]: 100%; IC50 (MAP kinase p38): > 50 µM
CCNC(=O)NCCCc1nn(C)c2c1c(=O)c1cc(Cl)ccc1n2O	0.5	> 30	–
Cn1c2[n+]([O-])c3ccc(Cl)cc3c(=O)c-2c2n1C(=O)NCC2	0.29	0.85	–
CN(C)c1cc2c(cc1Cl)c(=O)c1c(C(F)(F)F)nn(C)c1n2O	> 10	–	–
CCOC(=O)Cn1nc(C)c2c(=O)c3cc(Cl)ccc3n(O)c21	7.64	> 30	–
Cc1nn(C)c2c1c(=O)c1cc(Cl)ccc1n2OCc1ccccc1	> 10	–	–
Cc1nn(CC(=O)O)c2c1c(=O)c1cc(Cl)ccc1n2O	4.41	> 30	–

SMILES	IC50 [1] [µM]	IC50 [2] [µM]	other results
CCOn1c2ccc(Cl)cc2c(=O)c2c(C)nn(C)c21	2.78	10.6	–
CC(C)c1nn(C)c2c1c(=O)c1cc(Cl)ccc1n2O	2.64	> 30	–
Cc1nn(C)c2c1c(=O)c1cc(-c3cc[nH]n3)ccc1n2O	> 10	–	–
Cc1nn(C)c2c1c(=O)c1cc(Cl)ccc1n2OC(C)C	> 10	–	–
Cc1nn(C)c2c1c(=O)c1cc(-c3ccccc3)ccc1n2O	> 10	–	–
COn1c2ccc(Cl)cc2c(=O)c2c(C)nn(C)c21	4.59	19.4	–
Cc1nn(C)c2c1c(=O)c1cc(Cl)ccc1n2OC1CCCC1	> 10	–	–
CCCCc1nn(C)c2c1c(=O)c1cc(Cl)ccc1n2O	0.52	> 30	–
CCOC(=O)NCCc1nn(C)c2c1c(=O)c1cc(Cl)ccc1n2O	0.43	> 30	–
COC(=O)c1nn(C)c2c1c(=O)c1cc(Cl)ccc1n2O	> 10	–	–
Cn1nc(-c2ccc(N)cc2)c2c(=O)c3cc(Cl)ccc3n(O)c21	> 10	–	–
COCCc1nn(C)c2c1c(=O)c1cc(Cl)ccc1n2O	2.41	14.7	–
Cn1nc(C(F)(F)F)c2c(=O)c3c(Cl)c(Cl)ccc3n(O)c21	> 10	–	–
CCCc1nn(C)c2c1c(=O)c1cc(Cl)ccc1n2O	1.31	26.6	–
Cc1nn(C)c2c1c(=O)c1cc(Br)ccc1n2O	0.92	> 30	–
CC(=O)NCCc1nn(C)c2c1c(=O)c1cc(Cl)ccc1n2O	0.78	> 30	–
CNC(=O)CCCc1nn(C)c2c1c(=O)c1cc(Cl)ccc1n2O	0.75	> 30	–
CCn1nc(C)c2c(=O)c3cc(Cl)ccc3n(O)c21	4.19	> 30	–

From ChEMBL document CHEMBL1147685, “Synthesis and SAR of 1,9-dihydro-9-hydroxypyrazolo[3,4-b]quinolin-4-ones as novel, selective c-Jun N-terminal kinase inhibitors” (Bioorg Med Chem Lett, 2006)
